High-throughput results deposited in PubChem BioAssay by several laboratories.
SR-BI HDL uptake: inhibitors of SR-BI mediated HDL lipid uptake, primary screen, ldlA[mSR-BI] cells, fluorescence, single point | Scavenger receptor class B member 1 (Mus musculus), Q61009 | inhibition, % at 12.5 µM | hit rate 0.96% among 320,000 | ldlA[mSR-BI] CHO cells, DiI-HDL uptake fluorescence, 3 h;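 active = mean replicate inhibition of at least 70% and a set share of replicates each scoring 70 or more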;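 also: 0% = median of neutral control wells and 100% = median of positive control wells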
Target sequence (Q61009 whole entry, looked up): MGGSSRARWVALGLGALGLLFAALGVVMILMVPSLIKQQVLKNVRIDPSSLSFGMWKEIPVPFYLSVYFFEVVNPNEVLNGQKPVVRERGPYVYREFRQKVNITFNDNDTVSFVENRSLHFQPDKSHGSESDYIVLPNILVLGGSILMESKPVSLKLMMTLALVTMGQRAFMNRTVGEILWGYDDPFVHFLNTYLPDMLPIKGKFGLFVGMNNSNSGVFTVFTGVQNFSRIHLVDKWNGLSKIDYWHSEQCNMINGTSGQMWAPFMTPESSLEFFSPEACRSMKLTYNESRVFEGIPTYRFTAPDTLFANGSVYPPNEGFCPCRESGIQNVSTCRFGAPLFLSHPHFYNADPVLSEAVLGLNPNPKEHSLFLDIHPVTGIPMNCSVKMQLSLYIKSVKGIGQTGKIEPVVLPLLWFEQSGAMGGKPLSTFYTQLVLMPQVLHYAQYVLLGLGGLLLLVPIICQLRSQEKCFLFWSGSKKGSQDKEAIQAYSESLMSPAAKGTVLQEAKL
SMARCA2 act: SMARCA2 (BRM) function activators, primary screen, cell-based, luminescence, high throughput; MG213 cells, MMTV-luciferase reporter, dexamethasone, overnight; activation, % at 9.1 µM; hit rate 1% among 370,000; AID 652017, 2013; in the data active = activation above about 7.8%;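 also: 0% = vehicle wells and 100% = reference activator wells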
Hep lipid drop: inhibitors of hepatocyte lipid droplet formation, primary screen, imaging, high-throughput imaging, BODIPY stain; AML12 mouse hepatocytes, oleate lipid droplets; inhibition, % at 6.5 µM; hit rate 0.4% among 240,000; AID 1656, 2009;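 active = lipid droplet intensity inhibited by at least 50%, with more than 500 cells counted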
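Assay system: AML12 mouse liver cells | Compound dosing: One dose, 6.5 µM compound | Read-out basis: Droplet intensity reduction, % inhibition | Measured by: Fluorescence imaging, 20x objective, two fields per well | Schedule: Overnight treatment with compound plus oleate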
SR-BI uptake up: activators of SR-BI mediated DiI-HDL uptake, primary screen, ldlA[mSR-BI] CHO cells, DiI fluorescence. hit rate 0.096% among 320,000. AID 504775, 2011. activation, % at 12.5 µM. 3 h; 100 = double the neutral-control signal;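 active = mean replicate activation of at least 60% and every replicate at or above 60%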;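 also: 0% = median plate neutral-control signal and 100% = twice that signal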
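Material: SR-BI-overexpressing, LDLR-lacking CHO cells; schedule: compound exposure 3 h, 37 °C; reagent: DiI-labelled HDL at 10 µg/mL final; technique: bottom-read fluorescence, 550/595 nm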
AHR act: AHR activators, primary screen, cell-based, luminescence, luciferase reporter, human; hit rate 2.5% among 320,000; AHR-responsive luciferase reporter cells; activation, % at 5 µM; AID 2796, 2010; in the data active = activation above about 47%;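 also: 0% = vehicle wells and 100% = reference agonist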
Yeast superoxide: reduction of superoxide in aged yeast, primary screen, HTS; S. cerevisiae aged cells, superoxide DHE fluorescence; stronger effect = lower value; superoxide response (% of plate mean), % at 10 µM; hit rate 0.18% among 330,000; AID 2690, 2010;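 active = superoxide response under a set limit, about three screen SD below normal, cut at about 65% in these data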;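 also: yeast aged for seven days with compound at 30 °C before DHE staining; 100% = average MFI of all compound-treated wells on the plate with controls excluded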
Numbers without * were called inactive. The list is not random: actives were taken first. Their share in the collection is about 4.3%.

Screening CCOc1ccc2oc(C(=O)NCC(c3ccco3)N(C)C)c(C)c2c1 (configuration not stated) returned SR-BI HDL uptake -4, SMARCA2 act 1 and SR-BI uptake up 4.
O=C(Nc1ccc(Cl)cc1)Nc1ccccn1 was read as SR-BI HDL uptake 6, SMARCA2 act 1, Hep lipid drop 8, SR-BI uptake up -6, AHR act 50* and Yeast superoxide 96.
`Cc1ccc(N=Nc2ccc(O)c3ncccc23)cc1` gave SR-BI HDL uptake 38, SMARCA2 act 4, Hep lipid drop -17, SR-BI uptake up -38, AHR act 47* and Yeast superoxide 96.
CCCCCC[C@@H](CC)CN(C(=O)Oc1ccccc1)c1ccccc1 was read as SMARCA2 act 0.
For COC(=O)C[C@@H]1C[C@H]2c3cc(NC(=O)Nc4ccccc4F)ccc3O[C@H]2[C@@H](CO)O1 the results were SMARCA2 act 0.
`Cc1nc(C)c(NC(=O)N2CCc3ccccc32)cc1NC(=O)N1CCc2ccccc21` gave SR-BI HDL uptake 32, SMARCA2 act 1, Hep lipid drop 19, SR-BI uptake up -32, AHR act 50* and Yeast superoxide 119.
`CN(CCN(C)C(=O)c1[nH]cnc1C(=O)Nc1ccccc1)C(=O)c1[nH]cnc1C(=O)Nc1ccccc1` gave SR-BI HDL uptake -1, SMARCA2 act 0, SR-BI uptake up -3, AHR act 47* and Yeast superoxide 102.
`Cc1ccc(Nc2nc(=O)c3cccnc3s2)cc1` gave SR-BI HDL uptake 7, SMARCA2 act 2, Hep lipid drop 6, SR-BI uptake up -7, AHR act 69* and Yeast superoxide 134.
For CC(C)c1c(C(=O)N/N=C/c2ccc(C(F)(F)F)cc2)nnn1-c1nonc1N the results were SR-BI HDL uptake 77*, SMARCA2 act 1, Hep lipid drop -2, SR-BI uptake up -77, AHR act 0 and Yeast superoxide 96.
O=C(CN1CCN(Cc2ccccc2Cl)CC1)N/N=C\c1ccccc1F was read as SMARCA2 act -2.
For CCOC(=O)c1[nH]c2cc3c(cc2c1NC(=O)CN1CCCC1)OCO3 the results were SR-BI HDL uptake -17, SMARCA2 act 2, Hep lipid drop -7, SR-BI uptake up 17, AHR act 58* and Yeast superoxide 94.
COc1ccc(-c2cnc(SCC(=O)Nc3cc(C)on3)n2Cc2ccco2)cc1 was read as SR-BI HDL uptake -31, SMARCA2 act -5, Hep lipid drop -5, SR-BI uptake up 31, AHR act 0 and Yeast superoxide 109.
For CC[C@H](NC(=O)[C@@H](Cc1ccccc1)NC(=O)[C@H]1O[C@@H](n2cnc3c(=O)[nH]c(N)nc32)[C@H](O)[C@@H]1O)c1ccccc1 the results were SMARCA2 act -1.
COCCOc1ccc(C(F)(F)F)cc1NC(=O)c1ccc(C(F)(F)F)cc1 was read as SR-BI HDL uptake 18, SMARCA2 act -1, Hep lipid drop -2, SR-BI uptake up -18, AHR act 70* and Yeast superoxide 139.
`CCOc1cc(/C=N/NC(=O)c2c(-c3ccccc3)noc2C)ccc1O` gave SR-BI HDL uptake 1, SMARCA2 act -3, Hep lipid drop 6, SR-BI uptake up -1, AHR act 5 and Yeast superoxide 126.
For CCC(=O)N(Cc1ccc(C)cc1)Cc1cc2cc3c(cc2[nH]c1=O)OCO3 the results were SR-BI HDL uptake 3, SMARCA2 act 0, Hep lipid drop 18, SR-BI uptake up -3, AHR act 17 and Yeast superoxide 107.
For O=C(NNC(=O)c1ccccc1O)c1ccc(NS(=O)(=O)c2ccc(F)c(F)c2)cc1 the results were SR-BI HDL uptake 85*, SMARCA2 act -2, SR-BI uptake up -85, AHR act 14 and Yeast superoxide 74.
Screening N#Cc1c(NC(=O)CN2CCCCC2)sc2c1CCC2 returned SR-BI HDL uptake -4, SMARCA2 act 0, Hep lipid drop -3, SR-BI uptake up 4, AHR act -1 and Yeast superoxide 107.
Screening Cc1nc2ccc(S(=O)(=O)Nc3cccc(-c4nc5cccnc5s4)c3)cc2s1 returned SR-BI HDL uptake -37, SMARCA2 act -2, Hep lipid drop -54, SR-BI uptake up 37, AHR act 14 and Yeast superoxide 102.
Screening COC(=O)[C@@H](Cc1ccccc1)N[C@H](/C=C/c1ccccc1)[C@@H](O)Cc1ccccc1 returned SMARCA2 act 1.
For O=C(Nc1ccncc1NC(=O)c1cccc([N+](=O)[O-])c1)c1cccc([N+](=O)[O-])c1 the results were SR-BI HDL uptake -12, SMARCA2 act 0, Hep lipid drop -15, SR-BI uptake up 12, AHR act 1 and Yeast superoxide 91.
`Cc1nn2c(-c3ccc(F)cc3)ccnc2c1Cl` gave SR-BI HDL uptake 1, SMARCA2 act -2, Hep lipid drop -2, SR-BI uptake up -1, AHR act 58* and Yeast superoxide 100.
Screening CC1(C)OC(=O)C2=C(C[C@@H](CCOCc3ccccc3)O[C@@H]2c2ccc(F)cc2)O1 returned SMARCA2 act -4.
COc1ccc(OC)c(S(=O)(=O)CC(=O)c2cc3ccccc3oc2=O)c1 was read as SMARCA2 act -6.
For O=C(Nc1cccc2c1CCCC2)c1cccc(F)c1 the results were SR-BI HDL uptake 3, SMARCA2 act -3, Hep lipid drop -11, SR-BI uptake up -3, AHR act 7 and Yeast superoxide 102.
For CCc1nc(SCC(=O)c2ccccc2)c2ccccc2n1 the results were SR-BI HDL uptake 10, SMARCA2 act 1, Hep lipid drop -6, SR-BI uptake up -10, AHR act 51* and Yeast superoxide 86.
Screening O=c1c2c(nc3c(-c4ccc(Cl)cc4)c[nH]n13)CCCC2 returned SR-BI HDL uptake 27, SMARCA2 act -3, SR-BI uptake up -27, AHR act 67* and Yeast superoxide 97.
Screening O=C(c1cccc(Oc2ccccc2)c1)N1CCC(Oc2cccnc2)CC1 returned SMARCA2 act -1.
COc1ccc(OC)c(Nc2nc(NCc3ccco3)nc(N)c2[N+](=O)[O-])c1 was read as SMARCA2 act -1, Hep lipid drop 43, AHR act 62* and Yeast superoxide 70.
